Assay results as given in ChEMBL document CHEMBL3124907.

How the values were obtained:
[1] = target: T1, 5-hydroxytryptamine receptor 2C (Homo sapiens) (UniProt P28335); experiment: Inhibition of 5-HT2C receptor (unknown origin) at 10 uM by radioligand binding assay relative to control
T1 sequence (whole entry): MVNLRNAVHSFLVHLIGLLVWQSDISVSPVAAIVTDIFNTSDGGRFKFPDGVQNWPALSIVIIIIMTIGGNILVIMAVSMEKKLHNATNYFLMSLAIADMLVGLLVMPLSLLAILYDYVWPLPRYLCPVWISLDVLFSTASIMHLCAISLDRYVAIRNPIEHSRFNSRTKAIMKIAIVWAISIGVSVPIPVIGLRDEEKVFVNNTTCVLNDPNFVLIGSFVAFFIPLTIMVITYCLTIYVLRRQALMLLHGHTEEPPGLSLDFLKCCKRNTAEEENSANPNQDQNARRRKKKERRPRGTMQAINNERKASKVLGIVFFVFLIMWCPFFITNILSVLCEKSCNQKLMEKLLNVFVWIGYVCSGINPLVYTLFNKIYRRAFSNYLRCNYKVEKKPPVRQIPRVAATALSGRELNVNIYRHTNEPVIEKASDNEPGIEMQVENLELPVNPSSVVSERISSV

[2] = target: 5-hydroxytryptamine receptor 2B (Homo sapiens) (UniProt P41595); experiment: Inhibition of 5-HT2B receptor (unknown origin) at 10 uM by radioligand binding assay relative to control
[3] = target: 5-hydroxytryptamine receptor 2A (Homo sapiens) (UniProt P28223); experiment: Inhibition of 5-HT2A receptor (unknown origin) at 10 uM by radioligand binding assay relative to control
[4] = target: 5-hydroxytryptamine receptor 2B (Homo sapiens) (UniProt P41595); experiment: Agonist activity at 5-HT2B receptor (unknown origin) expressed in Flp-In HEK cells assessed as stimulation of calcium mobilization at 10 uM relative to 5-HT; format: functional, cell-based; details: HEK293
Procedure, shortened: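 Agonist-mode calcium mobilization in Flp-In HEK cells expressing 5-HT2B, with test compound at 10 µM. Response expressed as percent of the maximal 5-HT response.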

[5] = target: Translocator protein (Homo sapiens) (UniProt P30536); experiment: Inhibition of PBR (unknown origin) at 10 uM by radioligand binding assay relative to control
[6] = target: Muscarinic acetylcholine receptor M5 (Homo sapiens) (UniProt P08912); experiment: Inhibition of muscarinic M5 receptor (unknown origin) at 10 uM by radioligand binding assay relative to control
[7] = target: Glutamate [NMDA] receptor (Homo sapiens) (UniProt Q05586+Q12879+Q13224+O15399+O60391+Q14957+Q8TCU5); experiment: Inhibition of NMDA receptor (unknown origin) at 10 uM by radioligand binding assay relative to control
[8] = target: Muscarinic acetylcholine receptor M2 (Homo sapiens) (UniProt P08172); experiment: Inhibition of muscarinic M2 receptor (unknown origin) at 10 uM by radioligand binding assay relative to control
[9] = target: Sodium-dependent noradrenaline transporter (Homo sapiens) (UniProt P23975); experiment: Inhibition of NET (unknown origin) at 10 uM by radioligand binding assay relative to control
Rattus norvegicus = organism: Rattus norvegicus; experiment: Inhibition of benzodiazepine receptor in rat brain at 10 uM by radioligand binding assay relative to control; format: tissue-based
[10] = target: Beta-2 adrenergic receptor (Homo sapiens) (UniProt P07550); experiment: Inhibition of beta-2 adrenergic receptor (unknown origin) at 10 uM by radioligand binding assay relative to control
[11] = target: Alpha-2C adrenergic receptor (Homo sapiens) (UniProt P18825); experiment: Inhibition of alpha2C adrenergic receptor (unknown origin) at 10 uM by radioligand binding assay relative to control
[12] = target: Alpha-2A adrenergic receptor (Homo sapiens) (UniProt P08913); experiment: Inhibition of alpha2A adrenergic receptor (unknown origin) at 10 uM by radioligand binding assay relative to control
[13] = target: Alpha-1D adrenergic receptor (Homo sapiens) (UniProt P25100); experiment: Inhibition of alpha1D adrenergic receptor (unknown origin) at 10 uM by radioligand binding assay relative to control
[14] = target: Alpha-1B adrenergic receptor (Homo sapiens) (UniProt P35368); experiment: Inhibition of alpha1B adrenergic receptor (unknown origin) at 10 uM by radioligand binding assay relative to control
[15] = target: Alpha-1A adrenergic receptor (Homo sapiens) (UniProt P35348); experiment: Inhibition of alpha1A adrenergic receptor (unknown origin) at 10 uM by radioligand binding assay relative to control
Homo sapiens = organism: Homo sapiens; experiment: Inhibition of sigma-2 receptor (unknown origin) at 10 uM by radioligand binding assay relative to control
[16] = target: Histamine H3 receptor (Homo sapiens) (UniProt Q9Y5N1); experiment: Inhibition of histamine H3 receptor (unknown origin) at 10 uM by radioligand binding assay relative to control
[17] = target: Histamine H1 receptor (Homo sapiens) (UniProt P35367); experiment: Inhibition of histamine H1 receptor (unknown origin) at 10 uM by radioligand binding assay relative to control
[18] = target: D(1B) dopamine receptor (Homo sapiens) (UniProt P21918); experiment: Inhibition of dopamine D5 receptor (unknown origin) at 10 uM by radioligand binding assay relative to control
[19] = target: D(1A) dopamine receptor (Homo sapiens) (UniProt P21728); experiment: Inhibition of dopamine D1 receptor (unknown origin) at 10 uM by radioligand binding assay relative to control
[20] = target: Sodium-dependent serotonin transporter (Homo sapiens) (UniProt P31645); experiment: Inhibition of SERT (unknown origin) at 10 uM by radioligand binding assay relative to control
[21] = target: 5-hydroxytryptamine receptor 7 (Homo sapiens) (UniProt P34969); experiment: Inhibition of 5-HT7 receptor (unknown origin) at 10 uM by radioligand binding assay relative to control
[22] = target: 5-hydroxytryptamine receptor 6 (Homo sapiens) (UniProt P50406); experiment: Inhibition of 5-HT6 receptor (unknown origin) at 10 uM by radioligand binding assay relative to control
[23] = target: 5-hydroxytryptamine receptor 3A (Homo sapiens) (UniProt P46098); experiment: Inhibition of 5-HT3 receptor (unknown origin) at 10 uM by radioligand binding assay relative to control
[24] = target: 5-hydroxytryptamine receptor 1D (Homo sapiens) (UniProt P28221); experiment: Inhibition of 5-HT1D receptor (unknown origin) at 10 uM by radioligand binding assay relative to control
[25] = target: 5-hydroxytryptamine receptor 1B (Homo sapiens) (UniProt P28222); experiment: Inhibition of 5-HT1B receptor (unknown origin) at 10 uM by radioligand binding assay relative to control
[26] = target: 5-hydroxytryptamine receptor 1A (Homo sapiens) (UniProt P08908); experiment: Inhibition of 5-HT1A receptor (unknown origin) at 10 uM by radioligand binding assay relative to control

5-hydroxytryptamine receptor 2B (Homo sapiens), sequence (P41595 whole entry): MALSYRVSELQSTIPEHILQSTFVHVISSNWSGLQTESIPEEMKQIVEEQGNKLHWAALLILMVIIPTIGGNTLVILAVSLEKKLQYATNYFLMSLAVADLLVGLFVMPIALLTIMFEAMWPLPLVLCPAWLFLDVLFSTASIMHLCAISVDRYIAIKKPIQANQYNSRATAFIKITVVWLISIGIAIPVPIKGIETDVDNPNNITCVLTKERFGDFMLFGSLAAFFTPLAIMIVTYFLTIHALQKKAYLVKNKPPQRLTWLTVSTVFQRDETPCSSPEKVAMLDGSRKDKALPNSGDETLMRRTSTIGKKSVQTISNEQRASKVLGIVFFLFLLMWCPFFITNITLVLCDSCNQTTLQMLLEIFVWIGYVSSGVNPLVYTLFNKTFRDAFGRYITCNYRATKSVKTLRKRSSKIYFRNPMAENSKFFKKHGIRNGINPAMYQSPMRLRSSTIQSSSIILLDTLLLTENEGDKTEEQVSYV
5-hydroxytryptamine receptor 2A (Homo sapiens), sequence (P28223 whole entry): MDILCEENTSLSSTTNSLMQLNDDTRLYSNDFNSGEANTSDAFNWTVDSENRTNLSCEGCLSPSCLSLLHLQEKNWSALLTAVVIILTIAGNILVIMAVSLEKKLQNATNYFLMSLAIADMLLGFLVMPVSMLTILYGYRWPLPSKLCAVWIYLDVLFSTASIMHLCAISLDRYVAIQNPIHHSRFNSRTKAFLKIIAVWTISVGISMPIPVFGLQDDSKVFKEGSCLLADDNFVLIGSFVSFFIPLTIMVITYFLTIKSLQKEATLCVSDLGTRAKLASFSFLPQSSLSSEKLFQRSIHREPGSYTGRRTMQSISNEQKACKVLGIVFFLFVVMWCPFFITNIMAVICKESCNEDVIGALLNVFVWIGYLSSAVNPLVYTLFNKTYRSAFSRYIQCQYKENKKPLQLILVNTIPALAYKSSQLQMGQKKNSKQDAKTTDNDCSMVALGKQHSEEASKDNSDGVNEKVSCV
Translocator protein (Homo sapiens), sequence (P30536 whole entry): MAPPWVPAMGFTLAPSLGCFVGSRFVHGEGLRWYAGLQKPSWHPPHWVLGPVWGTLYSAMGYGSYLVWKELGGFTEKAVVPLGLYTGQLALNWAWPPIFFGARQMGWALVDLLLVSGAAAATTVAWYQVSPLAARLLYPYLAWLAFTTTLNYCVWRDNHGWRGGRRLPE
Sodium-dependent noradrenaline transporter (Homo sapiens), sequence (P23975 whole entry): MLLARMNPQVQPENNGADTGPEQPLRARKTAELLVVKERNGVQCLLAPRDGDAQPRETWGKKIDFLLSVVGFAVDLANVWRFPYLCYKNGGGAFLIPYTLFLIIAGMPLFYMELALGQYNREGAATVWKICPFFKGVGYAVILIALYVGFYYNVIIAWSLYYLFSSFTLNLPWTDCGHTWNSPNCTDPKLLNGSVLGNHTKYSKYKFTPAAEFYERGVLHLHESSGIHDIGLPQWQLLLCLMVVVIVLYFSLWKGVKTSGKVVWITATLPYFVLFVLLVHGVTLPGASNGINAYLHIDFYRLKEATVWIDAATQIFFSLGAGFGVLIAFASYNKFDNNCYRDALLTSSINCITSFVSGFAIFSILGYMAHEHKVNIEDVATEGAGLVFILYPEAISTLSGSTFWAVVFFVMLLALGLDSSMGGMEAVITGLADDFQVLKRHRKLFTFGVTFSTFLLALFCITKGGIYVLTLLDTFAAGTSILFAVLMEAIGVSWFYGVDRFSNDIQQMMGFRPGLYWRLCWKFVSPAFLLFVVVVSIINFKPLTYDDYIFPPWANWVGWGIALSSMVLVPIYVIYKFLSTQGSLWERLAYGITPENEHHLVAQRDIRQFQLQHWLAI
D(1A) dopamine receptor (Homo sapiens), sequence (P21728 whole entry): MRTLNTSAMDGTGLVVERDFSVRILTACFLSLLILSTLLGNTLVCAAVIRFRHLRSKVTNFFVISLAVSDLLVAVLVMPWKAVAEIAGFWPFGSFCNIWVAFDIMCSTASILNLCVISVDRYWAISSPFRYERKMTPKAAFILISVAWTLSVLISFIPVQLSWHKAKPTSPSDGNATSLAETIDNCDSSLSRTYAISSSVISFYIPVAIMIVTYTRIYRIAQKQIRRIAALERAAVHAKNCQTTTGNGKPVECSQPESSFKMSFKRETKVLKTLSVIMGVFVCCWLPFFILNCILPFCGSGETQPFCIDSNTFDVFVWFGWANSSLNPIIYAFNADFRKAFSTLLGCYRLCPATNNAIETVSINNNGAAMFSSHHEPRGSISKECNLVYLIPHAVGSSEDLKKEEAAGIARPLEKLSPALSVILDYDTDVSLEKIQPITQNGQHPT
Sodium-dependent serotonin transporter (Homo sapiens), sequence (P31645 whole entry, looked up): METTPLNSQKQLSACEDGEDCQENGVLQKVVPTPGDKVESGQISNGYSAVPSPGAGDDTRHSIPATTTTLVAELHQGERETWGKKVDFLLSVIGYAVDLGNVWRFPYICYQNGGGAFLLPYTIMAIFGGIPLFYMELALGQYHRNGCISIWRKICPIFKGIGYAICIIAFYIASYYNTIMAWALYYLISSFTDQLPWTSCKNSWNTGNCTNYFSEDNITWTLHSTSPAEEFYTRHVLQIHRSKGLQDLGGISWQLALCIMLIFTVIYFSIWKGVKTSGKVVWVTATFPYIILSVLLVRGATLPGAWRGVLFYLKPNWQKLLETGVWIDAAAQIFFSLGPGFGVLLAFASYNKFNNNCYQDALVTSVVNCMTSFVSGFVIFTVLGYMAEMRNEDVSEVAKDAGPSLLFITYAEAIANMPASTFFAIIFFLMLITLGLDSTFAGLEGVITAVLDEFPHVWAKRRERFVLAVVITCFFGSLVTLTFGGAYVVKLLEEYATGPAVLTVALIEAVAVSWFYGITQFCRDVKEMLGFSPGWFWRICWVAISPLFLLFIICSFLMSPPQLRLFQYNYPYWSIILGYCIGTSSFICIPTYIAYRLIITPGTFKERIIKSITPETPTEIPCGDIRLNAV
Muscarinic acetylcholine receptor M2 (Homo sapiens), sequence (P08172 whole entry): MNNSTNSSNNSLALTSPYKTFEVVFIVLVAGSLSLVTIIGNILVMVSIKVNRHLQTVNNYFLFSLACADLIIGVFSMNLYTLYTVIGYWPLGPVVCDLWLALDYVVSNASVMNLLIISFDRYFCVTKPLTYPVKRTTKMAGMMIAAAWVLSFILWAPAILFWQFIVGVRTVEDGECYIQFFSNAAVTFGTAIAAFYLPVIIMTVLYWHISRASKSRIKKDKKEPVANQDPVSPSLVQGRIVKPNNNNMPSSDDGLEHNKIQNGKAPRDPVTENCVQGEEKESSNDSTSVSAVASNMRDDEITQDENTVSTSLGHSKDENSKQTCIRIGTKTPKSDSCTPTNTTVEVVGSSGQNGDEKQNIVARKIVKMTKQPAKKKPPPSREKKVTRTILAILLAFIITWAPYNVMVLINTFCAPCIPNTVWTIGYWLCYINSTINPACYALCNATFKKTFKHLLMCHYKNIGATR
Alpha-1D adrenergic receptor (Homo sapiens), sequence (P25100 whole entry): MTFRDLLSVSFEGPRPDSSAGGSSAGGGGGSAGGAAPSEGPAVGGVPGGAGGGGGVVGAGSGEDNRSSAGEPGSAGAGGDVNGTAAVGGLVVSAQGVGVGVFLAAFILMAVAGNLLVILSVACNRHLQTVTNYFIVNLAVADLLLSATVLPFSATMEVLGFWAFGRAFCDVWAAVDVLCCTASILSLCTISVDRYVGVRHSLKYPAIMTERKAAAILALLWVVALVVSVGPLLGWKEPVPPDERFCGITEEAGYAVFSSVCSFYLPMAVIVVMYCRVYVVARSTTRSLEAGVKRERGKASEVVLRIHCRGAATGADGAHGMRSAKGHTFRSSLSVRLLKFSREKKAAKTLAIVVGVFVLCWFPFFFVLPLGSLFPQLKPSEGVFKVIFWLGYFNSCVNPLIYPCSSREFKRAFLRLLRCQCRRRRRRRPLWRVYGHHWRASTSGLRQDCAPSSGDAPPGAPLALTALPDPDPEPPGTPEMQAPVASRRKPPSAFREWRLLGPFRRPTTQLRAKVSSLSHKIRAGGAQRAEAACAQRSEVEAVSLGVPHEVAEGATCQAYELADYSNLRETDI
5-hydroxytryptamine receptor 3A (Homo sapiens), sequence (P46098 whole entry): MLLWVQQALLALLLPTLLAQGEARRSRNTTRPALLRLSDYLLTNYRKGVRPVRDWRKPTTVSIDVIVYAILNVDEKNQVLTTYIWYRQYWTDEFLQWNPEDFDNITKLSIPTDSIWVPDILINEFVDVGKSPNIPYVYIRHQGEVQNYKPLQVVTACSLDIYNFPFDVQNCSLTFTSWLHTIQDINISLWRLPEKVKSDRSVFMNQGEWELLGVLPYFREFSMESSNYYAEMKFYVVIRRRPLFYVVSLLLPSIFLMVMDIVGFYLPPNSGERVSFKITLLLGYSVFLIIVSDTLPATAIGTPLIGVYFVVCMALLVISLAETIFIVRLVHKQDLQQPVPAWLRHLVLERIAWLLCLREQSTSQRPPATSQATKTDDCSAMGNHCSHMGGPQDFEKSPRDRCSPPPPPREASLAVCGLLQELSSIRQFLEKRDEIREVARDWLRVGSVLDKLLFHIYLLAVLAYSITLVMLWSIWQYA
Alpha-1B adrenergic receptor (Homo sapiens), sequence (P35368 whole entry): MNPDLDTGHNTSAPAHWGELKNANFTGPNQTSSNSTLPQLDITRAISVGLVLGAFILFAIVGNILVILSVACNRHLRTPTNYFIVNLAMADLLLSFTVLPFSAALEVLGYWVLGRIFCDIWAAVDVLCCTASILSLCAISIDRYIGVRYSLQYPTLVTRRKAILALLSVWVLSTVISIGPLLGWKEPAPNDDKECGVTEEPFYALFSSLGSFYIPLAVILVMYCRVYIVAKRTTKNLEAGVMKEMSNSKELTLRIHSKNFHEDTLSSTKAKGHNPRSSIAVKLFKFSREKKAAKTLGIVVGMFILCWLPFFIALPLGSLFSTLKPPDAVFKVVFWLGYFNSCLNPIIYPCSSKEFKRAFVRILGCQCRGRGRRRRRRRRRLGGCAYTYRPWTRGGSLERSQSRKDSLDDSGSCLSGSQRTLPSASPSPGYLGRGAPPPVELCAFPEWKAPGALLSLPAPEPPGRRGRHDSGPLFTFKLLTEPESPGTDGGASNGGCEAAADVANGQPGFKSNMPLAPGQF

An inhibition [1] of 23.5%, an inhibition [2] of 31.5% and an inhibition [3] of -4.5% were found for `O=c1cc(Cc2cccs2)oc2cccc(O)c12` in this work.

An inhibition [1] of 7.9%, an inhibition [2] of 70.4% and an inhibition [3] of 5.4% were found for `O=c1cc(CCCc2ccccc2)oc2cccc(O)c12` in this work.

An inhibition [1] of 7.8%, an inhibition [2] of 50% and an inhibition [3] of 0.2% were found for `O=c1cc(COc2ccccc2)oc2cccc(O)c12` in this work.

An inhibition [1] of 14.7%, an inhibition [2] of 45.2% and an inhibition [3] of 5.7% were found for `O=c1cc(CCCCc2ccccc2)oc2cccc(O)c12` in this work.

An Activity [4] of 0.6%, an inhibition [5] of 2.8% and an inhibition [6] of 19.3% were found for `O=c1cc(CCc2ccccc2)oc2cccc(O)c12` in this work. The inhibition [7] was 17.4%, the inhibition [8] was 1.8% and the inhibition [9] was 34.6%. The inhibition (Rattus norvegicus) was 0.1%, the inhibition [10] was 1.4% and the inhibition [11] was 32.7%. For the same compound, the inhibition [12] was 22.2%, the inhibition [13] was 2.1% and the inhibition [14] was 2.9%. For the same compound, the inhibition [15] was 16.9%, the inhibition (Homo sapiens) was 36.8% and the inhibition [16] was 15.9%. It also gave an inhibition [17] of 13%, an inhibition [18] of 0.4% and an inhibition [19] of 24.7%. It also gave an inhibition [20] of 28.9%, an inhibition [21] of 35.9% and an inhibition [22] of 5.8%. The inhibition [23] was 61.7%, the inhibition [24] was 4.3% and the inhibition [25] was 3.7%. For the same compound, the inhibition [26] was 5.4%.

An inhibition [1] of 24.8%, an inhibition [2] of 30.6% and an inhibition [3] of 1.4% were found for `O=c1cc(Cc2ccccc2)oc2cccc(O)c12` in this work.

An inhibition [1] of 19.6%, an inhibition [2] of 74.8% and an inhibition [3] of 1.4% were found for `O=c1cc(CCc2cccs2)oc2cccc(O)c12` in this work.
